# Article PMC2978626 (The Journal of Biological Chemistry, 2010)
# Where no end group is shown, it is not given here.
# B1: FnZ(370-428), recombinant fragment of the fibronectin-binding protein FnZ from S. zooepidemicus (domain or fragment)
# chain: GPLGSRNPHLMGIGGGLAGESGETTPKPGQTGGQGPVIETTEDTQKGMSGQSGGTIESENTKKP
# Key:
# [1] = molecular target: GBD (gelatin-binding domain of fibronectin) (Homo sapiens, UniProt P02751); assay: ITC, binding to GBD
# Summary of the method: (§1)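 Cell held GBD (proteolytic Fn fragment, dialysed into buffer) or ⁸F1⁹F1 (Pichia-expressed, Endo Hf-trimmed glycans). Syringe held uncapped synthetic test peptide at 10–20× the cell concentration. Both were degassed at 20 °C for 15 min. 2 μl preinjection, then 39 × 7 μl injections at 0.5 μl/s, 307 rpm, 360 s spacing. Averaged heats from a separate peptide-into-buffer run were subtracted; one-site binding fit.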
# [2] = molecular target: ^8F1^9F1 (module pair of fibronectin, Fn precursor residues 516–608) (Homo sapiens, UniProt P02751); assay: ITC, binding to ^8F1^9F1; conditions: 10 mM NaH2PO4/K2HPO4, pH 7.4, 25 °C, FnZ peptide 2.97 mM, Fn domain 0.24 mM
# ^8F1^9F1 (module pair of fibronectin, Fn precursor residues 516–608), sequence (P02751 516-608): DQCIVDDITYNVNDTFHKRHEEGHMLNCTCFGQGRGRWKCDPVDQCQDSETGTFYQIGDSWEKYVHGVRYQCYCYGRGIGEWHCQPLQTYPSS
# Summary of the method: as §1
# [3] = molecular target: gelatin-binding domain (GBD) of fibronectin, proteolytic fragment (human); assay: ITC
# [4] = molecular target: recombinant fibronectin 100-kDa N-terminal fragment (human); assay: ITC
# [5] = ITC, 10 mM NaH2PO4/K2HPO4, pH 7.4, 25 °C, FnZ peptide 0.11 mM, Fn domain 0.01 mM
# GBD (gelatin-binding domain of fibronectin), sequence (P02751 308-608 limits assumed): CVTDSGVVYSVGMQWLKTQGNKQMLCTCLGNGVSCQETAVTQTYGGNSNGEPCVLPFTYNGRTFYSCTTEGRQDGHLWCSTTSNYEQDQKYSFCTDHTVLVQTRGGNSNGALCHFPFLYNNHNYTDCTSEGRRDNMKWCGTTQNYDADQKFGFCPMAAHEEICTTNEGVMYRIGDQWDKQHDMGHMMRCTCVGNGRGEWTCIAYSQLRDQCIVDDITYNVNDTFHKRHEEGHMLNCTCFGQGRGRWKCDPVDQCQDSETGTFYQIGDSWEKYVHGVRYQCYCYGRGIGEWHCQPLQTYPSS
molecule,measurement,setting,value
RNPHLMGIGGGLAGESGETTPK [FnZ peptide],Kd,[1],540 ± 40 nM
same,ΔH,[1]; [5],-17.7 kcal/mol
same,ΔS,[1]; [5],−30.8 cal/mol K^−1
same,ΔH,[2],-29.8 kcal/mol
same,ΔS,[2],−77.2 cal/mol K^−1
"H-RNPHLMGIGGGLAGESGETTPK-OH [FnZ synthetic peptide, residues 370-391]",Kd,[3],540 nM
same,dH,[3],-17.7 kcal/mol
B1,Kd,[4],0.8 nM
same,dH,[4],-54.6 kcal/mol
same,stoichiometry N,[4],1.06
